# Measured values published in ChEMBL document CHEMBL2434966, “Novel N-4-piperazinyl-ciprofloxacin-chalcone hybrids: synthesis, physicochemical properties, anticancer and topoisomerase I and II inhibitory activity” (Eur J Med Chem, 2013).
# Legend:
# [1] = Aqueous solubility of the compound at pH 7.8 by UV spectroscopic analysis; format: physicochemical; details: aqueous solution
# Summary of the method: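 Excess solid (10 mg) shaken in buffer at pH 6.9 or 7.8, 37 °C. The filtrate was diluted into the linear calibration range and dissolved drug measured by UV absorbance at λmax 272 nm. Values are the average of at least three agreeing independent measurements.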
# BT-549 = assay: Growth inhibition of human BT549 cells after 48 hrs by sulforhodamine B assay; format: functional; details: BT-549, 48 h
# Summary of the method: (§1)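 NCI 60-panel five-dose test at 10-fold dilutions, 10^-4 to 10^-8 M, with 48 h continuous exposure and SRB protein read-out. Percent growth derived from time-zero, untreated-control and treated absorbances. GI50 is the concentration where [(Ti-Tz)/(C-Tz)]×100 = 50. TGI is taken at Ti = Tz. LC50 is taken at [(Ti-Tz)/Tz]×100 = -50.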
# TK-10 = assay: Growth inhibition of human TK10 cells after 48 hrs by sulforhodamine B assay; format: functional; details: TK-10, 48 h; for CC50: read-out: LC50 (the source's name)
# Summary of the method: (§2)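 NCI 60-cell panel, five concentrations (10-fold dilutions, 0.01–100 µM), 48 h continuous exposure; SRB protein stain read spectrophotometrically. Percent growth from time-zero, untreated-control and treated absorbances. GI50 is the concentration giving 50% lower net protein increase than control. Values beyond the tested range are reported as more or less than the highest or lowest concentration.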
# CAKI-1 = assay: Growth inhibition of human CAKI-1 cells after 48 hrs by sulforhodamine B assay; format: functional; details: CAKI-1, 48 h; summary of the method: as §1
# OVCAR-8 [2] = assay: Growth inhibition of human OVCAR8 cells after 48 hrs by sulforhodamine B assay; format: functional; details: OVCAR-8, 48 h; for CC50: read-out: LC50 (the source's name)
# Summary of the method: (§3)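 NCI five-dose screen on the full 60-cell-line panel. Cells were given 10-fold dilutions from 10^-4 to 10^-8 M with continuous 48 h exposure, and growth was read by SRB staining. Percent growth was taken from time-zero, control and treated absorbances. GI50, TGI and LC50 were then derived, the GI50 being the concentration that gives a 50% lower net protein increase than control.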
# OVCAR-4 = assay: Growth inhibition of human OVCAR4 cells after 48 hrs by sulforhodamine B assay; format: functional; details: OVCAR-4, 48 h; for CC50: read-out: LC50 (the source's name); summary of the method: as §3
# UACC-62 = assay: Growth inhibition of human UACC62 cells after 48 hrs by sulforhodamine B assay; format: functional; details: UACC-62, 48 h; summary of the method: as §2
# SK-MEL-28 = assay: Growth inhibition of human SK-MEL-28 cells after 48 hrs by sulforhodamine B assay; format: functional; details: SK-MEL-28, 48 h; for CC50: read-out: LC50 (the source's name); summary of the method: as §3
# LOX IMVI = assay: Growth inhibition of human LOXIMVI cells after 48 hrs by sulforhodamine B assay; format: functional; summary of the method: as §1
# SNB-19 = assay: Growth inhibition of human SNB19 cells after 48 hrs by sulforhodamine B assay; format: functional; details: SNB-19, 48 h; summary of the method: as §2
# SF-268 [3] = assay: Growth inhibition of human SF268 cells after 48 hrs by sulforhodamine B assay; format: functional; details: SF-268, 48 h; for CC50: read-out: LC50 (the source's name); summary of the method: as §3
# HCT-116 = assay: Growth inhibition of human HCT116 cells after 48 hrs by sulforhodamine B assay; format: functional; details: HCT-116, 48 h; summary of the method: as §1
# MOLT-4 = assay: Growth inhibition of human MOLT4 cells after 48 hrs by sulforhodamine B assay; format: functional; details: MOLT-4, 48 h; for CC50: read-out: LC50 (the source's name); summary of the method: as §3
# K562 = assay: Growth inhibition of human K562 cells after 48 hrs by sulforhodamine B assay; format: functional; details: K562, 48 h; summary of the method: as §1
# HL-60(TB) = assay: Growth inhibition of human HL-60(TB) cells after 48 hrs by sulforhodamine B assay; format: functional; details: HL-60, 48 h; for CC50: read-out: LC50 (the source's name)
# Summary of the method: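 NCI 60-panel five-dose screen: cells exposed continuously for 48 h to 10-fold dilutions from 10^-4 to 10^-8 M; SRB protein staining read spectrophotometrically. Percent growth from time-zero, untreated-control and treated absorbances; GI50 is the concentration giving 50% lower net protein increase than control.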
# MDA-MB-231 = assay: Growth inhibition of human MDA-MB-231 cells assessed as cell growth at 10^-5 M after 48 hrs by sulforhodamine B assay; format: functional; details: MDA-MB-231, 48 h, read-out: Activity
# Summary of the method: (§4)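 NCI 60-cell-line primary one-dose screen. Cells were exposed to a single 10^-5 M concentration for 48 h. The end point was sulforhodamine B protein staining, read spectrophotometrically. Results are reported as percent growth of treated cells relative to untreated control cells.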
# MCF7 = assay: Growth inhibition of human MCF7 cells assessed as cell growth at 10^-5 M after 48 hrs by sulforhodamine B assay; format: functional; details: MCF7, 48 h, read-out: Activity
# Summary of the method: (§5)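 NCI 60-cell-line primary screen. Single concentration of 10^-5 M, 48 h incubation. End point by sulforhodamine B protein staining read spectrophotometrically. Reported as percent growth of treated cells relative to untreated control cells.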
# OVCAR-8 [4] = assay: Growth inhibition of human OVCAR8 cells assessed as cell growth at 10^-5 M after 48 hrs by sulforhodamine B assay; format: functional; details: OVCAR-8, 48 h, read-out: Activity; summary of the method: as §4
# U-251 = assay: Growth inhibition of human U251 cells assessed as cell growth at 10^-5 M after 48 hrs by sulforhodamine B assay; format: functional; details: U-251, 48 h, read-out: Activity
# Summary of the method: (§6)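 NCI primary one-dose screen: single concentration of 10^-5 M added to culture, 48 h incubation, SRB protein-dye endpoint. Percent growth of treated cells measured spectrophotometrically against untreated controls.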
# SNB-75 = assay: Growth inhibition of human SNB75 cells assessed as cell growth at 10^-5 M after 48 hrs by sulforhodamine B assay; format: functional; details: SNB-75, 48 h, read-out: Activity; summary of the method: as §6
# SF-539 = assay: Growth inhibition of human SF539 cells assessed as cell growth at 10^-5 M after 48 hrs by sulforhodamine B assay; format: functional; details: SF-539, 48 h, read-out: Activity; summary of the method: as §4
# SF-295 = assay: Growth inhibition of human SF295 cells assessed as cell growth at 10^-5 M after 48 hrs by sulforhodamine B assay; format: functional; details: SF-295, 48 h, read-out: Activity; summary of the method: as §4
# SF-268 [5] = assay: Growth inhibition of human SF268 cells assessed as cell growth at 10^-5 M after 48 hrs by sulforhodamine B assay; format: functional; details: SF-268, 48 h, read-out: Activity; summary of the method: as §4
# HCT-15 = assay: Growth inhibition of human HCT15 cells assessed as cell growth at 10^-5 M after 48 hrs by sulforhodamine B assay; format: functional; details: HCT-15, 48 h, read-out: Activity; summary of the method: as §5
smiles,measurement,setting,value
COc1cc(/C=C/C(=O)c2ccc(NC(=O)CN3CCN(c4cc5c(cc4F)c(=O)c(C(=O)O)cn5C4CC4)CC3)cc2)cc(OC)c1OC,solubility,[1],2.01 µg/mL
same,GI50,BT-549,0.3 µM
same,LC50 (concentration giving 50% net cell kill),BT-549,6.98 µM
same,TGI,BT-549,1.17 µM
same,GI50,TK-10,1.29 µM
same,TGI,TK-10,16.5 µM
same,CC50,TK-10,> 100 µM
same,GI50,CAKI-1,1.13 µM
same,LC50 (concentration killing 50% of starting cells),CAKI-1,> 100 µM
same,TGI,CAKI-1,> 100 µM
same,GI50,OVCAR-8 [2],0.34 µM
same,TGI,OVCAR-8 [2],26.7 µM
same,CC50,OVCAR-8 [2],> 100 µM
same,GI50,OVCAR-4,1.61 µM
same,TGI,OVCAR-4,84.6 µM
same,CC50,OVCAR-4,> 100 µM
same,GI50,UACC-62,0.8 µM
same,LC50,UACC-62,27.9 µM
same,TGI,UACC-62,3.63 µM
same,GI50,SK-MEL-28,1.1 µM
same,TGI,SK-MEL-28,17 µM
same,CC50,SK-MEL-28,98.2 µM
same,GI50,LOX IMVI,0.53 µM
same,LC50 (concentration killing 50% of starting cells),LOX IMVI,> 100 µM
same,TGI,LOX IMVI,2.65 µM
same,GI50,SNB-19,2.78 µM
same,LC50,SNB-19,> 100 µM
same,TGI,SNB-19,> 100 µM
same,GI50,SF-268 [3],1.06 µM
same,TGI,SF-268 [3],61.2 µM
same,CC50,SF-268 [3],> 100 µM
same,GI50,HCT-116,0.23 µM
same,TGI,HCT-116,0.69 µM
same,GI50,MOLT-4,0.31 µM
same,CC50,MOLT-4,> 100 µM
same,GI50,K562,0.27 µM
same,LC50 (concentration giving 50% net cell kill),K562,> 100 µM
same,TGI,K562,> 100 µM
same,GI50,HL-60(TB),1.11 µM
same,TGI,HL-60(TB),> 100 µM
same,CC50,HL-60(TB),> 100 µM
same,growth at 10 µM,MDA-MB-231,27.6%
same,growth at 10 µM,MCF7,26.5%
same,growth at 10 µM,OVCAR-8 [4],4.74%
same,growth at 10 µM,U-251,-55.8%
same,growth at 10 µM,SNB-75,76.6%
same,growth at 10 µM,SF-539,-15.8%
same,growth at 10 µM,SF-295,-27.2%
same,growth at 10 µM,SF-268 [5],-1.11%
same,growth at 10 µM,HCT-15,18.2%
O=C(CN1CCN(c2cc3c(cc2F)c(=O)c(C(=O)O)cn3C2CC2)CC1)Nc1ccc(C(=O)/C=C/c2ccccc2)cc1,solubility,[1],2.53 µg/mL
same,GI50,BT-549,3.56 µM
same,LC50 (concentration giving 50% net cell kill),BT-549,> 100 µM
same,TGI,BT-549,> 100 µM
same,GI50,TK-10,4.19 µM
same,TGI,TK-10,> 100 µM
same,CC50,TK-10,> 100 µM
same,GI50,CAKI-1,1.76 µM
same,LC50 (concentration killing 50% of starting cells),CAKI-1,> 100 µM
same,TGI,CAKI-1,5.32 µM
same,GI50,OVCAR-8 [2],3.07 µM
same,TGI,OVCAR-8 [2],> 100 µM
same,CC50,OVCAR-8 [2],> 100 µM
same,GI50,OVCAR-4,9.47 µM
same,TGI,OVCAR-4,> 100 µM
same,CC50,OVCAR-4,> 100 µM
same,GI50,UACC-62,3.71 µM
same,LC50,UACC-62,> 100 µM
same,TGI,UACC-62,> 100 µM
same,GI50,SK-MEL-28,18.8 µM
same,TGI,SK-MEL-28,> 100 µM
same,CC50,SK-MEL-28,> 100 µM
same,GI50,LOX IMVI,2.32 µM
same,LC50 (concentration killing 50% of starting cells),LOX IMVI,> 100 µM
same,TGI,LOX IMVI,> 100 µM
same,GI50,SNB-19,3.05 µM
same,LC50,SNB-19,> 100 µM
same,TGI,SNB-19,> 100 µM
same,GI50,SF-268 [3],4.13 µM
same,TGI,SF-268 [3],> 100 µM
same,CC50,SF-268 [3],> 100 µM
same,GI50,HCT-116,0.66 µM
same,LC50,HCT-116,9.55 µM
same,TGI,HCT-116,2.68 µM
same,GI50,MOLT-4,5.13 µM
same,TGI,MOLT-4,> 100 µM
same,CC50,MOLT-4,> 100 µM
same,GI50,K562,3.07 µM
same,LC50 (concentration giving 50% net cell kill),K562,> 100 µM
same,TGI,K562,> 100 µM
same,GI50,HL-60(TB),9.44 µM
same,TGI,HL-60(TB),> 100 µM
same,CC50,HL-60(TB),> 100 µM
same,growth at 10 µM,MDA-MB-231,55.1%
same,growth at 10 µM,MCF7,12.5%
same,growth at 10 µM,OVCAR-8 [4],6.3%
same,growth at 10 µM,U-251,14.9%
same,growth at 10 µM,SNB-75,61.8%
same,growth at 10 µM,SF-539,26.2%
same,growth at 10 µM,SF-295,15.2%
same,growth at 10 µM,SF-268 [5],37%
same,growth at 10 µM,HCT-15,56.8%
